Data: ChEMBL document CHEMBL1124869, “Synthesis and anti-HIV activity of several 2'-fluoro-containing pyrimidine nucleosides” (J Med Chem, 1990)
In brackets after ≈: the same amount, converted by molar mass. Several values for one entry are separate records, joined by “and”; a condition that tells them apart may be missing. Equal entries are not always repeated.

Tests used:
CCRF-CEM [1] = experiment: Antiviral test was performed against HIV (LAV strain) on CEM cells using 50 tissue culture infectious units.; assay type: functional; settings: Homo sapiens, read-out: ID50 (the source's name)
Outline: (§1)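 CEM-SS T cells infected with HIV-1 LAV strain. Inoculum was 50 or 30 tissue culture infectious units, depending on the assay. Viral replication was read as p24 core antigen in the culture supernatant by sandwich ELISA. Activity is expressed as 50% inhibitory dose (ID50) and 50% tissue culture inhibitory dose (TCID50).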

CCRF-CEM [2] = experiment: Cellular toxicity was measured in CEM cells after 8 days.50 tissue culture infectious doses were used.; assay type: functional, Homo sapiens
CCRF-CEM [3] = experiment: Antiviral test was performed against HIV (LAV strain) on CEM cells using 30 tissue culture infectious units; assay type: functional, Homo sapiens; outline: as §1
Mo [4] = experiment: (§2) In vitro Antiviral activity against MO cell lines; assay type: functional; settings: Homo sapiens, read-out: ID50 (the source's name)
Outline: (§3)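 Freshly isolated monocyte/macrophage cells were infected with the monocytotropic HIV Pan Data Strain (PDS). Antiviral endpoint was p24 viral antigen.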

U-937 [5] = experiment: (§4) In vitro Antiviral activity against U937 cell lines; assay type: functional, Homo sapiens
PBL [6] = experiment: (§5) In vitro Antiviral activity against PBL cell lines; assay type: functional; settings: Homo sapiens, read-out: ID50
Mo [7] = experiment: as §2; assay type: functional, Homo sapiens; outline: as §3
T-cell [8] = experiment: (§6) In vitro Antiviral activity against T-cell lines; assay type: functional, Homo sapiens
Outline: (§7)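 Freshly isolated T cells were stimulated with PHA mitogen and then infected with HIV HTLV-IIIB. Antiviral endpoint was p24 antigen at 10 days postinfection. Cell viability served as the toxicity endpoint.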

U-937 [9] = experiment: as §4; assay type: functional; settings: Homo sapiens, read-out: ID50 (the source's name)
PBL [10] = experiment: as §5; assay type: functional, Homo sapiens
Homo sapiens [11] = organism: Homo sapiens; experiment: Bone marrow toxicity was measured against human colony forming units-granulocyte monocyte (CFU-GM), concentration is 1.0 uM
Outline: (§8)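 Colony formation by normal human granulocyte-monocyte progenitors (CFU-GM) was scored in the presence of 0.1, 1.0 or 10.0 μM drug. Results are given as percent colony survival relative to control, mean ± deviation.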

T-cell [12] = experiment: as §6; assay type: functional; settings: Homo sapiens, read-out: ID50 (the source's name); outline: as §7
Homo sapiens [13] = organism: Homo sapiens; experiment: Bone marrow toxicity was measured against human colony forming units-granulocyte monocyte (CFU-GM), concentration is 10.0 uM; outline: as §8
CCRF-CEM [14] = experiment: (§9) Antiviral test was performed against HIV (LAV strain) on CEM cells using 30 tissue culture infectious units. T; assay type: functional, Homo sapiens; outline: as §1
CCRF-CEM [15] = experiment: Cellular toxicity was measured in CEM cells after 8 days; assay type: functional, Homo sapiens
[16] = (§10) In vitro antiviral activity against (monocyte macrophages) cell lines; assay type: functional; settings: Homo sapiens; read-out: ID50 (the source's name); outline: as §3
[17] = as §10; assay type: functional, Homo sapiens; outline: as §3
T-cell [18] = experiment: (§11) In vitro antiviral activity against T-cells; assay type: functional, Homo sapiens; outline: as §7
T-cell [19] = experiment: as §11; assay type: functional; settings: Homo sapiens, read-out: ID50 (the source's name); outline: as §7
CCRF-CEM [20] = experiment: (§12) In vitro antiviral activity against CEM cell lines; assay type: functional, Homo sapiens; outline: as §1
CCRF-CEM [21] = experiment: as §9; assay type: functional; settings: Homo sapiens, read-out: ID50 (the source's name); outline: as §1
PBL [22] = experiment: (§13) In vitro antiviral activity against PBL cell lines; assay type: functional; settings: Homo sapiens, read-out: ID50 (the source's name)
PBL [23] = experiment: as §13; assay type: functional, Homo sapiens
CCRF-CEM [24] = experiment: as §12; assay type: functional; settings: Homo sapiens, read-out: ID50 (the source's name); outline: as §1
U-937 [25] = experiment: (§14) In vitro antiviral activity against U937 cell lines; assay type: functional, Homo sapiens
U-937 [26] = experiment: as §14; assay type: functional; settings: Homo sapiens, read-out: ID50 (the source's name)

For Cc1cn([C@@H]2O[C@H](CO)C=C2F)c(=O)[nH]c1=O, which IC50 (CCRF-CEM [1]) is on record?
Its IC50 is greater than 25 µg/mL.

And the “cytotoxic concentration in CEM cells” value (CCRF-CEM [2])?
Its value is 9.7 µg/mL.

Which results are given for Cc1cn([C@@H]2O[C@H](CO)[C@@H](N=[N+]=[N-])[C@H]2F)c(=O)[nH]c1=O?
IC50 (CCRF-CEM [1]): > 28.5 µg/mL; cytotoxic concentration in CEM cells (CCRF-CEM [2]): 2.6 µg/mL

Which results are given for Cc1cn([C@@H]2O[C@H](CO)C[C@H]2F)c(=O)[nH]c1=O?
TCID50 (CCRF-CEM [3]): >25 µg/mL; IC50 (CCRF-CEM [1]): > 25 µg/mL

With Nc1ccn([C@@H]2O[C@H](CO)C[C@@H]2F)c(=O)n1 as the compound, how does the IC50 (Mo [4]) read?
Its IC50 is 1 µg/mL (≈ 4.36 µM).

What about the TCID50 (U-937 [5]) of the same compound?
Its TCID50 is 7.7 µg/mL.

What about the IC50 (PBL [6]) of the same compound?
Its IC50 is less than 2 µg/mL.

And the TCID50 (Mo [7])?
The TCID50 was 3.3 µg/mL.

And the TCID50 (T-cell [8])?
Its TCID50 is 10 µg/mL.

What about the IC50 (U-937 [9]) of the same compound?
Its IC50 is 0.14 µg/mL (≈ 0.611 µM).

What about the TCID50 (PBL [10]) of the same compound?
Its TCID50 is 11 µg/mL.

What about the IC50 (CCRF-CEM [1]) of the same compound?
The IC50 was 2.3 µg/mL (≈ 10 µM).

What about the Toxicity (Homo sapiens [11]) of the same compound?
The Toxicity was 37.6.

And the “cytotoxic concentration in CEM cells” value (CCRF-CEM [2])?
The value was >23 µg/mL and 61.9 µg/mL.

And the IC50 (T-cell [12])?
The IC50 was 0.33 µg/mL (≈ 1.44 µM).

What about the Toxicity (Homo sapiens [13]) of the same compound?
Its Toxicity is 0.

And the ID50 (CCRF-CEM [14])?
Its ID50 is 0.9 µg/mL (≈ 3.93 µM).

Which results are given for Nc1ccn([C@@H]2O[C@H](CO)C=C2F)c(=O)n1?
IC50 (CCRF-CEM [1]): 1.3 µg/mL (≈ 5.72 µM); ID50 (CCRF-CEM [14]): 10.9 µg/mL (≈ 48 µM)

For O=c1ccn(C2OC(CO)CC2F)c(=O)[nH]1 (stereo not drawn), which IC50 (CCRF-CEM [1]) is on record?
The IC50 was greater than 10 µg/mL.

What about the “cytotoxic concentration in CEM cells” value (CCRF-CEM [2]) of the same compound?
The value was 57 µg/mL.

For Nc1ccn([C@H]2CC[C@@H](CO)O2)c(=O)n1 [ZALCITABINE], which TCID50 (CCRF-CEM [15]) is on record?
Its TCID50 is 1.3 µg/mL.

And the IC50 (CCRF-CEM [1])?
Its IC50 is 0.007 µg/mL (≈ 0.0331 µM).

With Cc1cn([C@H]2C[C@H](N=[N+]=[N-])[C@@H](CO)O2)c(=O)[nH]c1=O [ZIDOVUDINE] as the compound, how does the IC50 [16] read?
Its IC50 is 0.1 µg/mL (≈ 0.374 µM).

What about the TCID50 [17] of the same compound?
The TCID50 was 10 µg/mL.

What about the TCID50 (T-cell [18]) of the same compound?
Its TCID50 is 100 µg/mL.

What about the IC50 (T-cell [19]) of the same compound?
Its IC50 is 0.033 µg/mL (≈ 0.123 µM).

What about the TCID50 (CCRF-CEM [20]) of the same compound?
The TCID50 was greater than 3 µg/mL.

What about the IC50 (CCRF-CEM [21]) of the same compound?
The IC50 was 0.53 µg/mL (≈ 1.98 µM).

What about the IC50 (CCRF-CEM [1]) of the same compound?
The IC50 was 0.08 µg/mL (≈ 0.299 µM).

What about the IC50 (PBL [22]) of the same compound?
The IC50 was 0.3 ng/mL (≈ 0.00112 µM).

And the TCID50 (PBL [23])?
The TCID50 was 3 µg/mL.

And the IC50 (CCRF-CEM [24])?
The IC50 was 0.03 µg/mL (≈ 0.112 µM).

And the Toxicity (Homo sapiens [13])?
Its Toxicity is 23.6.

And the TCID50 (U-937 [25])?
The TCID50 was 7.5 µg/mL.

And the IC50 (U-937 [26])?
Its IC50 is 0.03 µg/mL (≈ 0.112 µM).
